The list is not random: actives were taken first. Their share in the collection is about 3.6%.
Hsp70 act = switches on Hsp70 transcription; HeLa Hsp70 promoter luciferase reporter, luminescence; scaled: vehicle 0, proteasome-inhibitor control 100%; activation, % at 10 µM; 200,000 tested, 0.04% active; AID 1203;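 active = activation above the mean across all tested compounds plus 3 SD, cutoff set per campaign, cut at about 5.5% in these data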
PERK inh = blocks human PERK kinase | CHO PERK-DD fusion, SEAP luminescence translation reporter | inhibition, % at 5.6 µM | 220,000 tested, 0.17% active | Q9NZJ5;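 active = inhibition above the mean inhibition of all tested compounds plus 3 SD, set separately per screening campaign, cut at about 2.9% in these data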;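 note: PERK kinase domain activated by AP20187 dimerizer at 100 nM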
AHR act = human AHR activation; 320,000 tested, 2.5% active; activation, % at 5 µM; AHR-responsive luciferase reporter cells, luminescence; in the data active = activation above about 47%
Target sequence (P35869 whole entry, looked up): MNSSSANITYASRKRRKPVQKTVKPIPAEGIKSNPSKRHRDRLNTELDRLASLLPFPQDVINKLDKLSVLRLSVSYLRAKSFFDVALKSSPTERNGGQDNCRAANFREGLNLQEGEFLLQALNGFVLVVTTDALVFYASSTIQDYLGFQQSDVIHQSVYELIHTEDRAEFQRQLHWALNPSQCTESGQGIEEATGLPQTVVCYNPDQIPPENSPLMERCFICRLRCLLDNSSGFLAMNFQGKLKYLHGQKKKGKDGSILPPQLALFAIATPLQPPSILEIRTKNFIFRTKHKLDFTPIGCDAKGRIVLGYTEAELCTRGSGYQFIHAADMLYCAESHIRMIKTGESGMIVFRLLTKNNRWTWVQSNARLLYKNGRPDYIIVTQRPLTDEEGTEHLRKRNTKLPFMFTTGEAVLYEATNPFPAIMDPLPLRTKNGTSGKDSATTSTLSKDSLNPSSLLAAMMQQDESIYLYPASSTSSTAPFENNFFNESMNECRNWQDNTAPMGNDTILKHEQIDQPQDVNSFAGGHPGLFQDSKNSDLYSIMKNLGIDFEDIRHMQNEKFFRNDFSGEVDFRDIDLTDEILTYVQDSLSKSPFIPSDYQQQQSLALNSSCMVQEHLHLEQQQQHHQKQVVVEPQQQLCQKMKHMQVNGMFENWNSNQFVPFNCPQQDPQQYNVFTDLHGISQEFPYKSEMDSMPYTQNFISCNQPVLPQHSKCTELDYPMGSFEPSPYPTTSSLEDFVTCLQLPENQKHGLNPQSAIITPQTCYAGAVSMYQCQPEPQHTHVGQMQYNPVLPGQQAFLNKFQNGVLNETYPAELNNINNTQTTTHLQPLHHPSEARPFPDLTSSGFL
HSF1 inh = HSF1 inhibition. activity change, negative = inhibition, % at 7.5 µM (by protocol). AID 2098. NIH3T3-HGL HSE-luciferase, MG132-induced, luminescence 8 h; stronger effect = lower value. 300,000 tested, 0.77% active;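 active = more than half of replicate wells show activity change below -50%, luminescence cut by over half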;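 note: luciferase reports HSF-1 transcriptional activity via heat shock element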
PolyA inhibitor = yeast polyadenylation inhibition; S. cerevisiae SKY197-pL101 polyadenylation reporter, beta-gal luminescence; efflux-impaired pdr1/pdr3 knockout yeast; score 100 = 6 SD above DMSO; activity score, % at 12 µM; 300,000 tested, 0.02% active;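 active = lowest replicate activity score at least 50, where 100 means six control SD above control mean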;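 note: yeast exposed to compound for 9 h at 30 °C; higher score means more reporter readthrough which indicates perturbed polyadenylation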
STAT3 act = increases IL-6 driven STAT3 reporter signal | U3A cells, IL-6 STAT3-luciferase reporter, luminescence; 100% = signal with IL-6 EC80 alone | activation (% of control), % at 5.6 µM | 190,000 tested, 0.91% active;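 active = activation above the screen-wide mean of compound activation plus 3 SD, cut at about 130% in these data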
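Assay system – human STAT1-deficient U3A cells with stable STAT3-luciferase reporter · Also added – IL-6 (33 ng/mL) · Schedule – compound 1 h, then IL-6 6 h at 37 °C · Technique – reporter luminescence signal · Evaluation – % activation versus median of IL-6-stimulated wells · Benchmarks – IL-6-only wells as 100% reference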
Numbers stand for hits; n = inactive; u = inconclusive; x = no result given.

SMILES	Hsp70 act	PERK inh	AHR act	HSF1 inh	PolyA inhibitor	STAT3 act
O=C(CSCc1cc(=O)n2nc(C3CC3)sc2n1)Nc1ccccc1Cl	x	x	n	n	n	x
Cc1cc(=O)c(C(=O)Nc2cccc(C(=O)NC3CC3)c2)nn1-c1ccccc1Cl	x	x	n	x	x	x
CSc1nc(-c2ccco2)nn1C(=O)c1cccs1	n	n	n	n	n	n
CSCCC(NS(=O)(=O)c1cccs1)C(=O)NCc1ccccc1 (configuration not stated)	n	n	n	-52	n	n
CCN(CC)C(=O)c1ccc2c(=O)n(Cc3cccc(Br)c3)c(=S)[nH]c2c1	x	x	n	n	n	x
COc1ccccc1C(=O)NC(=O)COC(=O)c1ccc([N+](=O)[O-])cc1Cl	x	x	n	n	n	x
O=C(Cn1nnc(-c2ccccc2)n1)N/N=C/c1ccco1	n	n	n	n	n	n
COCCOC1CCN(C(=O)c2cc(COc3ccc(F)cc3F)on2)CC1	x	x	n	n	n	x
CC1(C)Cc2c(C#N)c(SCCO)nc(N3CCOCC3)c2CO1	x	x	n	n	n	x
O=C(c1ccccc1)c1ccc(NCCCn2ccnc2)c([N+](=O)[O-])c1	x	x	n	n	n	x
COc1cc(C(=O)OCc2ccc(C)cc2)cc(NC(=O)c2cccs2)c1OC	n	n	58	n	n	n
Cc1ccc(Nc2nc(N)nc(CSCCO)n2)cc1	n	n	48.3	n	n	n
O=C(CC1C(=O)NCCN1Cc1c(F)cccc1Cl)NC1CCCC1 (configuration not stated)	n	n	n	x	n	n
Cc1[nH]c2ccc(Br)cc2c(=S)c1C/C=C/Cl	x	n	n	n	n	x
CCOc1ccc(S(=O)(=O)NC(Cc2c[nH]c3ccccc23)C(=O)O)cc1 (configuration not stated)	x	x	n	n	n	x
Oc1ccc(/C=N/n2cc(-c3ccccc3)[nH]c2=S)cc1	n	n	64.2	n	n	n
O=C(Nc1nccs1)c1ccc(-c2ccc([N+](=O)[O-])cc2)o1	n	n	n	n	n	n
CC(C)(C)C(=O)NC(=S)Nc1sc2c(c1C#N)CCCCC2	n	n	59.3	n	n	n
COc1ccc(/C=C2\Oc3cc(OCC(=O)N4CC(O)C[C@H]4C(=O)O)ccc3C2=O)cc1OC (some centres not stated)	x	x	n	n	n	x
CCn1cc(Br)c(C(=O)Nc2sc3c(c2C(N)=O)CCCC3)n1	x	x	56.8	n	n	x
Cn1nccc1C(=O)c1ccc(Cl)cc1	n	3.1	n	n	n	n
OC1OC[C@@H](O)[C@H](O)[C@H]1O (some centres not stated)	x	x	n	-72.1	u	x
COc1c2ccc(OCC/C(C)=C/C(=O)C=C(C)C)cc2nc2occc12	x	x	75.5	x	x	x
CCn1ncc(CN2CCC(Oc3cc(C(=O)NC4CC4)ccc3OC)CC2)c1C	x	x	x	n	n	x
Cc1ccc(NC(=O)c2ccc(Nc3c([N+](=O)[O-])cc([N+](=O)[O-])cc3[N+](=O)[O-])cc2)cc1	n	n	n	-70.8	n	n
SMILES	Hsp70 act	PERK inh	AHR act	HSF1 inh	PolyA inhibitor	STAT3 act
CCCn1c(N)c(C(=O)CSc2nc3ccccc3c(=O)n2Cc2ccccc2)c(=O)[nH]c1=O	n	n	n	-84.4	n	n
Cc1ccc2nc(SCc3nnc(-c4cccs4)o3)[nH]c2c1	n	n	60	n	n	n
CC(=O)n1cc([C@H]2C=C(C(=O)O)O[C@@H](OCCCCO)C2)c2ccccc21	n	n	n	n	n	x
Cc1nn(-c2ccccc2)c(C)c1/C=N/NC(=O)c1cc(-c2cccc3ccccc23)n[nH]1	n	n	n	n	n	n
COc1cc(-c2nc3ccc(C)cn3c2NCc2ccccc2)ccc1-c1cccc(Cl)c1	x	x	73.0	x	x	x
COc1ccc(NC(=O)c2oc3ccccc3c2NC(=O)C2CC2)cc1OC	x	x	n	n	n	x
COC(=O)C1=C(NC(=O)c2ccc(C)c(C)c2)CCS1	n	n	n	n	n	133.8
Cc1cc(C)c2cc(C(=O)N3CCc4ccccc4C3)[nH]c2c1	x	n	54.8	n	n	x
O=C1CN(c2nc(-c3ccccc3)c3ccccc3n2)c2ccccc2N1	n	n	61.1	n	n	n
CCN1C(=O)N[C@@H](CCc2ccccc2)C(C(C)=O)=C1C	x	x	n	n	n	x
COc1cc(NC(=O)Cn2ncc3c2-c2ccccc2OC3)cc(OC)c1OC	n	n	n	n	n	n
Nc1nnc(SCC(=O)c2ccc3ccccc3c2)s1	n	n	48	n	n	n
Cc1ccc(Nc2cc(C)nc3ccc(C)cc23)cc1	x	x	n	n	n	x
O=[N+]([O-])c1ccccc1OCCNCc1ccccc1	x	x	n	n	n	x
Fc1cccc(/C=N/Nc2ccccn2)c1	n	n	n	n	n	n
Cc1ccc2cccc(OCc3ccc(Br)cc3)c2n1	x	x	73	n	n	x
O=C(Nc1cc(Cl)ccc1-n1cncn1)c1cn2ccccc2n1	x	x	n	n	n	x
O=S(=O)(NC1CCN(S(=O)(=O)c2ccc3c(c2)OCCO3)C1)c1c(F)cccc1F (configuration not stated)	x	x	n	x	x	x
CCOC(=O)C1(CCOc2ccccc2)CCN(Cc2cccc(-n3cccn3)c2)CC1	n	n	n	-59.6	n	n
CCN(CC)C(=O)COc1coc(CN2CCN(c3ccc(F)cc3)CC2)cc1=O	x	x	n	-62	n	x
O=C(CCl)N(C/C=C/c1ccccc1)c1ccc2c(c1)OCCO2	n	n	n	-77	n	n
Nc1[nH]nc2c1NN(c1ccc(Cl)cc1Cl)N2	n	n	74.8	n	n	n
N#CC1=C(N)Oc2cc(N)ccc2C1c1ccsc1 (configuration not stated)	n	n	84	n	n	n
c1ccc2c(c1)[nH]c1c(N3CCSCC3)ncnc12	n	n	n	x	x	n
Oc1c(Br)cc(C=Nc2ccc3nc(-c4ccccc4)[nH]c3c2)c(O)c1Br	n	n	n	n	n	n
SMILES	Hsp70 act	PERK inh	AHR act	HSF1 inh	PolyA inhibitor	STAT3 act
CCC(C)Sc1nnc(NC(=O)c2ccco2)s1 (configuration not stated)	x	x	n	n	n	x
Cc1c(N=C2NN=C(c3ccc(Cl)cc3)CS2)c(=O)n(-c2ccccc2)n1C	n	n	n	n	n	n
Cc1ccc(NC(=O)CN2C(=O)NC3(CCCC3)C2=O)c(Cl)c1	x	x	n	-83.8	n	x
N#Cc1c(N)c(C(=O)c2ccccc2)n2c1CCCC2	n	n	n	n	n	n
COc1ccccc1NC(=O)c1cc(Br)ccc1Cl	n	n	65.4	n	n	n
CCN1CCC2(CC1)Oc1c(OC)cccc1C1CC(c3cccnc3)=NN12 (configuration not stated)	x	n	n	n	n	x
COC(=O)C(c1ccccc1)C1(O)CC(C)N(C)CC1C (configuration not stated)	x	x	n	-76.1	n	x
O=C(Nc1ccc(Br)cc1)c1cccc(S(=O)(=O)Nc2ccccn2)c1	x	x	60.9	n	n	x
O=C(Nc1cccc2ncccc12)c1ccc(-c2ccc(Br)cc2)o1	n	n	52.7	n	n	n
COc1ccc(-c2csc(/C(C#N)=C(\O)CSc3nccn3C)n2)cc1OC	n	n	n	-87.7	n	n
CC1CCN(S(=O)(=O)c2cc3c4c(c2)C(C)C(=O)N4CCC3)CC1 (configuration not stated)	x	x	n	n	n	x
